Assay [1] is filed under the species Mus musculus. Put plainly: Motility against number of interrupted beams in 1 hr in reserpine & apomorphine treated mice by 9 determinations. The format is functional. The essentials:
(§1)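 Mice reserpinized (10 mg/kg ip), then apomorphine 2 mg/kg ip given 20 h later; benzamide dosed 1 h before apomorphine. Individual photocell beam interruptions recorded for 60 min after apomorphine. Controls received acacia gum aqueous suspension; means ± SEM, Student's t test vs controls.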

The species named for assay [2] is Mus musculus. Briefly: Antipsychotic effect was tested against motility scores in naive mice at a control value of 815. The assay is classed as functional.
The species named for assay [3] is Mus musculus. Briefly: Motility against number of interrupted beams in 1 hour in naive mice by 9 determinations. The assay is classed as functional.
The species entered for assay [4] is Rattus norvegicus. Briefly: Compound was evaluated for the homovanillic acid levels of rats corpus striata by 7 determinations. The format is functional. The gist of the method: (§2)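 Male Wistar C.F. rats (200 ± 20 g); corpus striatum removed 5 h after dosing, HVA extracted from tissue and measured fluorimetrically, expressed as µg/g. Controls got acacia gum suspension; means ± SEM, Student's t test vs controls.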

For assay [5], the species on record is Mus musculus. Put plainly: Motility against number of interrupted beams in 1 hour in reserpine treated mice by 4 determinations. The assay is classed as functional.
The species entered for assay [6] is Rattus norvegicus. Put plainly: Compound was evaluated for the homovanillic acid levels of rats limbic system by 7 determinations. The assay is classed as functional. The gist of the method:
(§3)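 Male Wistar C.F. rats (200 ± 20 g); limbic system dissected 5 h post-dose, HVA extracted and determined by fluorimetry (µg/g tissue). Vehicle controls received acacia gum aqueous suspension; means ± SEM, Student's t test.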

For assay [7], the species on record is Mus musculus. Briefly: Antipsychotic effect was tested against motility scores in reserpinized mice at a control value of 11. The format is functional.
The species named for assay [8] is Mus musculus. Put plainly: Motility against number of interrupted beams in 1 hour in reserpine treated mice by 13 determinations. The format is functional.
The species entered for assay [9] is Rattus norvegicus. Put plainly: Compound was evaluated for the homovanillic acid levels of rats corpus striata by 18 determinations. The format is functional. The gist of the method: as §2
For assay [10], the species on record is Mus musculus. Put plainly: Motility against number of interrupted beams in 1 hour in naive mice by 15 determinations. The assay is classed as functional.
The species entered for assay [11] is Mus musculus. Briefly: Motility against number of interrupted beams in 1 hr in reserpine & apomorphine treated mice by 11 determinations. The format is functional. The essentials:
as §1

For assay [12], the species on record is Rattus norvegicus. Put plainly: Compound was evaluated for the homovanillic acid levels of rats limbic system by 17 determinations. The assay is classed as functional. The gist of the method: as §3
The species entered for assay [13] is Mus musculus. Put plainly: Motility against number of interrupted beams in 1 hour in naive mice by 13 determinations. The format is functional.
Assay [14] is filed under the species Rattus norvegicus. Put plainly: Compound Evaluated for the homovanillic acid levels of rats corpus striata by 12 determinations. The assay is classed as functional. The essentials: as §2
Assay [15] is filed under the species Mus musculus. Put plainly: Motility of the Compound was tested against number of interrupted beams in 1 hr in reserpine & apomorphine treated mice by 14 determinations. The format is functional. The essentials: as §1
For assay [16], the species on record is Rattus norvegicus. Briefly: Compound Evaluated for the homovanillic acid levels of rats limbic system by 12 determinations. The assay is classed as functional. The gist of the method:
as §3

The species named for assay [17] is Mus musculus. Put plainly: Motility of the Compound was tested against number of interrupted beams in 1 hour in reserpine treated mice by 8 determinations. The format is functional.
The species entered for assay [18] is Rattus norvegicus. Briefly: Compound was evaluated for the homovanillic acid levels of rats Corpus striata by 7 determinations. The format is functional. The gist of the method: as §2
Assay [19] is filed under the species Rattus norvegicus. Put plainly: Compound was evaluated for the homovanillic acid levels of rats limbic system by 6 determinations. The format is functional. The essentials: as §3
The species entered for assay [20] is Mus musculus. Put plainly: Motility against number of interrupted beams in 1 hour in naive mice by 10 determinations. The assay is classed as functional.
For assay [21], the species on record is Mus musculus. Briefly: Motility against number of interrupted beams in 1 hr in reserpine & apomorphine treated mice by 21 determinations. The format is functional. The essentials:
as §1

Assay [22] is filed under the species Rattus norvegicus. Briefly: Compound was evaluated for the homovanillic acid levels of rats limbic system by 15 determinations. The assay is classed as functional. The gist of the method: as §3
The species named for assay [23] is Mus musculus. Briefly: Motility against number of interrupted beams in 1 hour in reserpine treated mice by 9 determinations. The format is functional.
For assay [24], the species on record is Rattus norvegicus. Put plainly: Compound was evaluated for the homovanillic acid levels of rats corpus striata by 14 determinations. The format is functional. The gist of the method:
as §2

For assay [25], the species on record is Mus musculus. Briefly: Motility of the Compound was tested against number of interrupted beams in 1 hr in reserpine & apomorphine treated mice by 12 determinations. The format is functional. The essentials: as §1
The species entered for assay [26] is Rattus norvegicus. Put plainly: Compound was evaluated for the homovanillic acid levels of rats limbic system by 8 determinations. The format is functional. The gist of the method:
as §3

Assay [27] is filed under the species Mus musculus. Put plainly: Motility of the Compound was tested against number of interrupted beams in 1 hour in naive mice by 10 determinations. The assay is classed as functional.
The species entered for assay [28] is Mus musculus. Briefly: Motility against number of interrupted beams in 1 hour in reserpine treated mice by 4 determinations. The format is functional.
The species named for assay [29] is Rattus norvegicus. Put plainly: Compound was evaluated for the homovanillic acid levels of rats corpus striata by 11 determinations. The format is functional. The gist of the method: as §2
The species entered for assay [30] is Mus musculus. Put plainly: Motility against number of interrupted beams in 1 hr in reserpine & apomorphine treated mice by 10 determinations. The format is functional. The gist of the method:
as §1

The species entered for assay [31] is Mus musculus. Briefly: Antipsychotic effect was tested against motility scores in reserpinized mice at a control value of 11; toxic. The assay is classed as functional, organism-based.

With `Cc1cc(C)nc(NC(=O)c2ccc(F)cc2)c1`, the Motility is 491 in the assay listed under Mus musculus [1]; 291 in the assay filed under Mus musculus [2]; 299 in the assay filed under Mus musculus [3]; 118.2 in the assay listed under Mus musculus [5]; 113 in the assay filed under Mus musculus [7]. The HVA level in the assay listed under Rattus norvegicus [4] is 0.667 µg/g; in the assay filed under Rattus norvegicus [6] it was 0.194 µg/g.
`CCS(=O)(=O)c1ccc(OC)c(C(=O)Nc2cc(C)cc(C)n2)c1`: the Motility in the assay filed under Mus musculus [2] is 841; in the assay listed under Mus musculus [7] it was 16.
For `COc1cccc(C(=O)Nc2cc(C)cc(C)n2)c1`, in that order: 822 and 0.
As for `CSc1ccc(C(=O)Nc2cc(C)cc(C)n2)cc1`, the Motility stood at 770 in the assay filed under Mus musculus [2] and 0 in the assay listed under Mus musculus [7].
Regarding `Cc1cc(C)nc(NC(=O)c2cccc(N)c2)c1`, the Motility in the assay listed under Mus musculus [2] worked out at 652; in the assay listed under Mus musculus [7] it was 4.
For `CCCN(C(=O)c1ccccc1)c1cc(C)cc(C)n1`, in that order: 780 and 8.
For the compound `Cc1cc(C)nc(NC(=O)c2cccc(C(F)(F)F)c2)c1`, the results for the Motility in the assay listed under Mus musculus [2] and in the assay listed under Mus musculus [7] were 661 and 4, respectively.
Regarding `Cc1cc(C)nc(NC(=O)c2cccc(Br)c2)c1`, the Motility in the assay listed under Mus musculus [2] is 826; in the assay listed under Mus musculus [7], 21.
Take `CCOc1ccc(C(=O)Nc2cc(C)cc(C)n2)cc1`: the Motility in the assay filed under Mus musculus [2] is on record as 552; in the assay filed under Mus musculus [7], 4.
As to `Cc1cc(C)nc(NC(=O)c2cccc(Cl)c2)c1`, the Motility in the assay listed under Mus musculus [2] was found to be 617; in the assay filed under Mus musculus [8], 41.2; in the assay filed under Mus musculus [7], 52; in the assay filed under Mus musculus [10], 577; in the assay filed under Mus musculus [11], 727. In addition, the HVA level was 0.396 µg/g in the assay filed under Rattus norvegicus [9] and 0.141 µg/g in the assay listed under Rattus norvegicus [12].
On to `COc1ccc(C(=O)Nc2cc(C)cc(C)n2)cc1`, for which the results for the Motility in the assay filed under Mus musculus [2] and in the assay filed under Mus musculus [7] were 456 and 0, respectively.
For `CC(=O)Nc1cccc(C(=O)Nc2cc(C)cc(C)n2)c1` the same measures were 777 and 8.
For `Cc1cc(C)nc(NC(=O)c2ccccc2)c1`, the Motility in the assay filed under Mus musculus [2] is on record as 450; in the assay filed under Mus musculus [13], 427; in the assay listed under Mus musculus [15], 642; in the assay filed under Mus musculus [17], 85.1; in the assay listed under Mus musculus [7], 83. For the same compound, the HVA level in the assay filed under Rattus norvegicus [14] is 0.504 µg/g; in the assay filed under Rattus norvegicus [16] it was 0.297 µg/g.
As to `Cc1cccc(C(=O)Nc2cc(C)cc(C)n2)c1`, the Motility in the assay listed under Mus musculus [2] came to 505; in the assay filed under Mus musculus [7], 0.
Turning to `CCN(C(=O)c1ccc(F)cc1)c1cc(C)cc(C)n1`, the Motility in the assay listed under Mus musculus [2] was found to be 965; in the assay filed under Mus musculus [7], 29.
Take `CCN(C(=O)c1ccccc1)c1cc(C)cc(C)n1`: the Motility is listed as 914 in the assay filed under Mus musculus [2] and 31 in the assay filed under Mus musculus [7].
For `Cc1cc(C)nc(NC(=O)c2ccc([N+](=O)[O-])cc2)c1`, in that order: 746 and 0.
For `COc1ccc(S(C)(=O)=O)cc1C(=O)Nc1cc(C)cc(C)n1`, in that order: 755 and 2.
Consider `CCN1CCCC1CNC(=O)c1cc(S(=O)(=O)CC)ccc1OC` (stereo unspecified) [SULTOPRIDE], for which the HVA level in the assay filed under Rattus norvegicus [18] is 1.898 µg/g; in the assay filed under Rattus norvegicus [19] it was 0.493 µg/g. Also, the Motility in the assay listed under Mus musculus [20] amounted to 135; in the assay filed under Mus musculus [11] it was 152.
`Cc1cc(C)nc(NC(=O)c2ccc(Cl)cc2)c1`: the Motility in the assay listed under Mus musculus [21] was determined as 577; in the assay filed under Mus musculus [2], 630; in the assay listed under Mus musculus [23] it was 73.4; in the assay listed under Mus musculus [7] it was 72; in the assay filed under Mus musculus [20] it was 619. Further, the HVA level in the assay listed under Rattus norvegicus [22] worked out at 0.355 µg/g; in the assay listed under Rattus norvegicus [24] it was 0.644 µg/g.
Consider `CCN(CC)CCNC(=O)c1cc(Cl)c(N)cc1OC` [METOCLOPRAMIDE], for which the figures for the Motility in the assay listed under Mus musculus [25] and in the assay listed under Mus musculus [27] were 63 and 126, respectively. Besides, the HVA level in the assay listed under Rattus norvegicus [4] stood at 2.531 µg/g; in the assay filed under Rattus norvegicus [26] it was 0.618 µg/g.
On to `Cc1cc(C)nc(NC(=O)c2ccc(N)cc2)c1`, for which the Motility in the assay listed under Mus musculus [2] came to 337; in the assay listed under Mus musculus [28], 0; in the assay filed under Mus musculus [7], 9; in the assay listed under Mus musculus [20] it was 439; in the assay listed under Mus musculus [30], 385. The HVA level in the assay filed under Rattus norvegicus [6] is 0.268 µg/g; in the assay filed under Rattus norvegicus [29], 0.308 µg/g.
Consider `CCN(C(=O)c1cccc(Cl)c1)c1cc(C)cc(C)n1`, for which the Motility is recorded as 941 in the assay filed under Mus musculus [2] and 21 in the assay filed under Mus musculus [7].
For `COc1ccccc1C(=O)Nc1cc(C)cc(C)n1` the same measures were 646 and 7.
Consider `Cc1cc(C)nc(NC(=O)c2ccc(Br)cc2)c1`, for which the results for the Motility in the assay listed under Mus musculus [2] and in the assay filed under Mus musculus [7] were 797 and 0, respectively.
For `COc1ccc(Cl)cc1C(=O)Nc1cc(C)cc(C)n1`, in that order: 748 and 19.
Take `CC(=O)Nc1ccc(C(=O)Nc2cc(C)cc(C)n2)cc1`: the Motility is on record as 522 in the assay listed under Mus musculus [2] and 12 in the assay listed under Mus musculus [7].
`Cc1cc(C)nc(NC(=O)c2ccccc2O)c1`: the Motility in the assay listed under Mus musculus [2] amounted to 747; in the assay listed under Mus musculus [7], 0.
`Cc1cc(C)nc(NC(=O)c2cccc([N+](=O)[O-])c2)c1`: the figures for the Motility in the assay filed under Mus musculus [2] and in the assay listed under Mus musculus [7] were 634 and 15, respectively.
For `Cc1cc(C)nc(NC(=O)c2ccccc2Cl)c1` the same measures were 875 and 4.
For the compound `Cc1cc(C)nc(N(C)C(=O)c2ccccc2)c1`, the Motility is 796 in the assay filed under Mus musculus [2] and “Toxic” in the assay filed under Mus musculus [31].

These data come from ChEMBL document CHEMBL1122987, “Synthesis and central dopaminergic effects of N-(4,6-dimethyl-2-pyridinyl)benzamides” (1985).
